The results in this text go back to ChEMBL document CHEMBL2407025, “Antiplasmodial and cytotoxic flavans and diarylpropanes from the stems of Combretum griffithii” (J Nat Prod, 2013).

Assay [1] has as its system Plasmodium falciparum. Description: Antimalarial activity against Plasmodium falciparum K1 assessed as reduction in parasite growth measuring [3H]-hypoxanthine uptake at 10 ug/ml by microculture radioisotope technique. The format is functional, organism-based.
A further assay deals with KB. The experiment in a line: Cytotoxicity against human KB cells by colorimetric method. Format: functional, cell-based. In outline: (§1)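 Human epidermoid carcinoma KB, breast cancer MCF7 and small cell lung cancer NCI-H187 lines assayed by the Skehan colorimetric method. Test samples at a maximum final concentration of 50 μg/mL. Doxorubicin served as reference. Values are reported as IC50.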

In assay [2] the test system is Mycobacterium tuberculosis. The experiment in a line: Antimycobacterial activity against Mycobacterium tuberculosis H37Ra at 50 ug/ml by MABA. Format: functional, organism-based. In outline: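 M. tuberculosis H37Ra was tested in vitro by microplate Alamar Blue assay (MABA). 50 μg/mL was the highest test concentration. Isoniazid was run as the reference standard.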
(In general: The colour change of resazurin is a common sign of viable cells or microbes.)

The next assay has as its system NCI-H187. Description: Cytotoxicity against human NCI-H187 cells by colorimetric method. Format: functional, cell-based. In outline:
as §1

For another assay, the system named is MCF7. The experiment in a line: Cytotoxicity against human MCF7 cells by colorimetric method. The format is functional, cell-based. The essentials: as §1
Assay [3] concerns Plasmodium falciparum. The experiment in a line: Antimalarial activity against Plasmodium falciparum K1 assessed as reduction in parasite growth measuring [3H]-hypoxanthine uptake by microculture radioisotope technique. The format is functional, organism-based. The essentials:
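P. falciparum K1 (multidrug-resistant) cultured in vitro by Trager–Jensen method. Growth inhibition read as [3H]-hypoxanthine uptake in a microculture radioisotope assay (Desjardins method). Samples tested up to a maximum final concentration of 10 μg/mL. IC50 taken as the concentration giving 50% reduction in parasite growth. Dihydroartemisinin served as reference.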

[4] abbreviates: Homo sapiens, MCF7, read-out: IC50.

Calls of active or inactive are those of the source. No cut-off for these calls is given here.

Turning to `COc1ccc2c(c1)O[C@H](c1ccc(O)c(OC)c1)CC2` [(2S)-4'-HYDROXY-7,3'-DIMETHOXYFLAVAN], the result (in the assay with Plasmodium falciparum [1]; in assay [2]) was inactive. Also, the values for the half-inhibitory concentration (IC50) in the assay on KB, with NCI-H187 and in the assay with MCF7 (setting [4]) were 97.9 µM, 60.2 µM and 88.4 µM, respectively.

As to `COc1cccc2c1C(=O)c1c(O)c3c(c(O)c1C2=O)C[C@@](O)(C(=O)CO)C[C@@H]3O[C@H]1C[C@H](N)[C@H](O)[C@H](C)O1` [DOXORUBICIN], the IC50 with KB turned out to be 0.38 µM; in the assay on NCI-H187, 0.12 µM.

Regarding `COc1cc2c(cc1OC)O[C@H](c1ccc(O)c(O)c1)CC2` [(2S)-3',4'-DIHYDROXY-6,7-DIMETHOXYFLAVAN], the IC50 with KB came to 43.1 µM; in the assay on Plasmodium falciparum [3], 15.7 µM; in the assay on NCI-H187, 51.4 µM; in the assay on MCF7 (setting [4]), 75 µM. Besides, the outcome in assay [2] was inactive.

In the case of `COc1cc([C@@H]2CCc3cc(OC)c(OC)cc3O2)ccc1O` [(2S)-4'-HYDROXY-6,7,3'-TRIMETHOXYFLAVAN], the outcome (with Plasmodium falciparum [1]; in assay [2]) was inactive. The IC50 in the assay with KB is 106 µM; with NCI-H187, 125 µM; in the assay with MCF7 (mcf7), “Not Active”.

`COc1cc(CCCc2c(OC)cc(O)cc2OC)ccc1O`: the result (in the assay with Plasmodium falciparum [1]; in assay [2]) was inactive. Also, the IC50 turned out to be 49.3 µM in the assay on KB, 96 µM with NCI-H187 and 64.2 µM in the assay on MCF7 (setting [4]).

With `COc1cc(CCCc2cc(OC)c(O)c(OC)c2)ccc1O`, the IC50 with KB was found to be 46 µM; in the assay on Plasmodium falciparum [3], 14.5 µM; in the assay on NCI-H187 it was 42.1 µM; in the assay on MCF7 (setting [4]), 72 µM. The result in assay [2] was inactive.

For the molecule `COc1cc(OC)c2c(c1)O[C@H](c1ccc(O)c(O)c1)CC2` [(2S)-3',4'-DIHYDROXY-5,7-DIMETHOXYFLAVAN], the IC50 is 31.8 µM in the assay on KB, 9.66 µM in the assay on Plasmodium falciparum [3], 10.4 µM in the assay on NCI-H187 and 49.1 µM with MCF7 (setting [4]). Moreover, the result in assay [2] was inactive.

Regarding `COc1cc(CCCc2cc(O)c(OC)cc2OC)ccc1O`, the result (in the assay with Plasmodium falciparum [1]; in assay [2]) was inactive. Moreover, the IC50 with KB was 24.6 µM; in the assay on NCI-H187, 34.6 µM; with MCF7 (setting [4]), 23.1 µM.

`COc1cc([C@@H]2CCc3cc(O)c(OC)cc3O2)ccc1O`: the result (in the assay with Plasmodium falciparum [1]; in assay [2]) was inactive. For the same molecule, the IC50 in the assay on KB came to 69 µM; with NCI-H187 it was 76.5 µM; in the assay on MCF7 (setting [4]) it was 90.1 µM.

`COc1cc2c(cc1O)CC[C@@H](c1ccc(O)c(O)c1)O2`: the IC50 came to 24.6 µM with KB, 13 µM in the assay on Plasmodium falciparum [3], 72 µM in the assay with NCI-H187 and 110 µM in the assay with MCF7 (setting [4]). The result in assay [2] was inactive.

Take `C[C@H]1[C@@H](O)O[C@@H]2O[C@@]3(C)CC[C@H]4[C@H](C)CC[C@@H]1[C@@]24OO3` [ARTENIMOL]: in the assay on Plasmodium falciparum [3], the IC50 turned out to be 0.00142 µM.

Usually IC50 stands for the concentration at which inhibition is half-maximal.
